Results as given in ChEMBL document CHEMBL4261538, “Synthesis and molecular docking studies of xanthone attached amino acids as potential antimicrobial and anti-inflammatory agents” (Medchemcomm, 2017).
In brackets after ≈: the same amount, converted by molar mass.

Key:
Staphylococcus aureus [1] = experiment: Antibacterial activity against Staphylococcus aureus at 25 ug/ml incubated for 24 hrs by agar well diffusion method; format: functional; details: read-out: DIZ
Summary of the method: (§1)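 Bacteria grown in nutrient broth at 37 °C for 24 h, then subcultured at room temperature. Compounds dissolved in DMSO at 5 mg mL⁻¹ and 5–20 µL added to 6 mm wells, giving 25, 50, 75, 100 µg per well. Gentamicin was the positive control and DMSO the negative control. Plates held at 37 °C for 24 h, then inhibition zone diameter (mm) measured. Values are means of three determinations.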

Staphylococcus aureus [2] = experiment: Antibacterial activity against Staphylococcus aureus at 50 ug/ml incubated for 24 hrs by agar well diffusion method; format: functional; details: read-out: DIZ; summary of the method: as §1
Staphylococcus aureus [3] = experiment: Antibacterial activity against Staphylococcus aureus at 75 ug/ml incubated for 24 hrs by agar well diffusion method; format: functional; details: read-out: DIZ; summary of the method: as §1
Staphylococcus aureus [4] = experiment: Antibacterial activity against Staphylococcus aureus at 100 ug/ml incubated for 24 hrs by agar well diffusion method; format: functional; details: read-out: DIZ; summary of the method: as §1
Bacillus subtilis [5] = experiment: Antibacterial activity against Bacillus subtilis at 25 ug/ml incubated for 24 hrs by agar well diffusion method; format: functional; details: read-out: DIZ; summary of the method: as §1
Bacillus subtilis [6] = experiment: Antibacterial activity against Bacillus subtilis at 50 ug/ml incubated for 24 hrs by agar well diffusion method; format: functional; details: read-out: DIZ; summary of the method: as §1
Bacillus subtilis [7] = experiment: Antibacterial activity against Bacillus subtilis at 75 ug/ml incubated for 24 hrs by agar well diffusion method; format: functional; details: read-out: DIZ; summary of the method: as §1
Bacillus subtilis [8] = experiment: Antibacterial activity against Bacillus subtilis at 100 ug/ml incubated for 24 hrs by agar well diffusion method; format: functional; details: read-out: DIZ; summary of the method: as §1
Escherichia coli [9] = experiment: Antibacterial activity against Escherichia coli at 25 ug/ml incubated for 24 hrs by agar well diffusion method; format: functional; details: read-out: DIZ; summary of the method: as §1
Escherichia coli [10] = experiment: Antibacterial activity against Escherichia coli at 50 ug/ml incubated for 24 hrs by agar well diffusion method; format: functional; details: read-out: DIZ; summary of the method: as §1
Escherichia coli [11] = experiment: Antibacterial activity against Escherichia coli at 75 ug/ml incubated for 24 hrs by agar well diffusion method; format: functional; details: read-out: DIZ; summary of the method: as §1
Escherichia coli [12] = experiment: Antibacterial activity against Escherichia coli at 100 ug/ml incubated for 24 hrs by agar well diffusion method; format: functional; details: read-out: DIZ; summary of the method: as §1
Klebsiella pneumoniae [13] = experiment: Antibacterial activity against Klebsiella pneumoniae at 25 ug/ml incubated for 24 hrs by agar well diffusion method; format: functional; details: read-out: DIZ; summary of the method: as §1
Klebsiella pneumoniae [14] = experiment: Antibacterial activity against Klebsiella pneumoniae at 50 ug/ml incubated for 24 hrs by agar well diffusion method; format: functional; details: read-out: DIZ; summary of the method: as §1
Klebsiella pneumoniae [15] = experiment: Antibacterial activity against Klebsiella pneumoniae at 75 ug/ml incubated for 24 hrs by agar well diffusion method; format: functional; details: read-out: DIZ; summary of the method: as §1
Klebsiella pneumoniae [16] = experiment: Antibacterial activity against Klebsiella pneumoniae at 100 ug/ml incubated for 24 hrs by agar well diffusion method; format: functional; details: read-out: DIZ; summary of the method: as §1
Aspergillus niger [17] = experiment: Antifungal activity against Aspergillus niger at 25 ug/ml incubated for 48 hrs by agar well diffusion method; format: functional; details: read-out: DIZ
Summary of the method: (§2)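 Compounds dissolved in DMSO at 5 mg mL⁻¹ and 5–20 µL added to 6 mm wells, giving 25, 50, 75, 100 µg per well. Bavistin was the positive control and DMSO the negative control. Plates incubated at 28 °C for 48 h, then inhibition zone diameter (mm) measured. Values are means of three determinations.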

Aspergillus niger [18] = experiment: Antifungal activity against Aspergillus niger at 50 ug/ml incubated for 48 hrs by agar well diffusion method; format: functional; details: read-out: DIZ; summary of the method: as §2
Aspergillus niger [19] = experiment: Antifungal activity against Aspergillus niger at 75 ug/ml incubated for 48 hrs by agar well diffusion method; format: functional; details: read-out: DIZ; summary of the method: as §2
Aspergillus niger [20] = experiment: Antifungal activity against Aspergillus niger at 100 ug/ml incubated for 48 hrs by agar well diffusion method; format: functional; details: read-out: DIZ; summary of the method: as §2
Candida albicans [21] = experiment: Antifungal activity against Candida albicans at 25 ug/ml incubated for 48 hrs by agar well diffusion method; format: functional; details: read-out: DIZ; summary of the method: as §2
Candida albicans [22] = experiment: Antifungal activity against Candida albicans at 50 ug/ml incubated for 48 hrs by agar well diffusion method; format: functional; details: read-out: DIZ; summary of the method: as §2
Candida albicans [23] = experiment: Antifungal activity against Candida albicans at 75 ug/ml incubated for 48 hrs by agar well diffusion method; format: functional; details: read-out: DIZ; summary of the method: as §2
Candida albicans [24] = experiment: Antifungal activity against Candida albicans at 100 ug/ml incubated for 48 hrs by agar well diffusion method; format: functional; details: read-out: DIZ; summary of the method: as §2
Fusarium oxysporum [25] = experiment: Antifungal activity against Fusarium oxysporum at 25 ug/ml incubated for 48 hrs by agar well diffusion method; format: functional; details: read-out: DIZ; summary of the method: as §2
Fusarium oxysporum [26] = experiment: Antifungal activity against Fusarium oxysporum at 50 ug/ml incubated for 48 hrs by agar well diffusion method; format: functional; details: read-out: DIZ; summary of the method: as §2
Fusarium oxysporum [27] = experiment: Antifungal activity against Fusarium oxysporum at 75 ug/ml incubated for 48 hrs by agar well diffusion method; format: functional; details: read-out: DIZ; summary of the method: as §2
Fusarium oxysporum [28] = experiment: Antifungal activity against Fusarium oxysporum at 100 ug/ml incubated for 48 hrs by agar well diffusion method; format: functional; details: read-out: DIZ; summary of the method: as §2
Erythrocyte = experiment: Anti-inflammatory activity in human RBC assessed as inhibition of hypotonic solution-induced hemolysis after 10 mins by spectrophotometric method; format: functional, cell-based
Summary of the method: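 Human blood (heparinized) washed with 0.9% saline, packed cells made into a 40% v/v stock in isotonic phosphate buffer (154 mM NaCl, 10 mM sodium phosphate, pH 7.4). Stock RBC mixed with hypotonic buffer (50 mM NaCl, 10 mM phosphate, pH 7.4) plus sample at 20–100 µg mL⁻¹.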

SMILES	zone of inhibition at 25 µg/mL (Staphylococcus aureus [1])	zone of inhibition at 50 µg/mL (Staphylococcus aureus [2])	zone of inhibition at 75 µg/mL (Staphylococcus aureus [3])	zone of inhibition at 100 µg/mL (Staphylococcus aureus [4])	zone of inhibition at 25 µg/mL (Bacillus subtilis [5])	zone of inhibition at 50 µg/mL (Bacillus subtilis [6])	zone of inhibition at 75 µg/mL (Bacillus subtilis [7])	zone of inhibition at 100 µg/mL (Bacillus subtilis [8])	zone of inhibition at 25 µg/mL (Escherichia coli [9])	zone of inhibition at 50 µg/mL (Escherichia coli [10])	zone of inhibition at 75 µg/mL (Escherichia coli [11])	zone of inhibition at 100 µg/mL (Escherichia coli [12])	zone of inhibition at 25 µg/mL (Klebsiella pneumoniae [13])	zone of inhibition at 50 µg/mL (Klebsiella pneumoniae [14])	zone of inhibition at 75 µg/mL (Klebsiella pneumoniae [15])	zone of inhibition at 100 µg/mL (Klebsiella pneumoniae [16])	zone of inhibition at 25 µg/mL (Aspergillus niger [17])	zone of inhibition at 50 µg/mL (Aspergillus niger [18])	zone of inhibition at 75 µg/mL (Aspergillus niger [19])	zone of inhibition at 100 µg/mL (Aspergillus niger [20])	other results
CSCC[C@H](NC(=O)OC(C)(C)C)C(=O)Oc1ccc2c(=O)c3ccccc3oc2c1	15 mm	17 mm	22 mm	27 mm	13 mm	18 mm	24 mm	29 mm	16 mm	19 mm	25 mm	30 mm	16 mm	22 mm	26 mm	31 mm	12 mm	15 mm	18 mm	22 mm	zone of inhibition at 25 µg/mL (Candida albicans [21]): 11 mm; zone of inhibition at 50 µg/mL (Candida albicans [22]): 16 mm; zone of inhibition at 75 µg/mL (Candida albicans [23]): 19 mm; zone of inhibition at 100 µg/mL (Candida albicans [24]): 21 mm; zone of inhibition at 25 µg/mL (Fusarium oxysporum [25]): 8 mm; zone of inhibition at 50 µg/mL (Fusarium oxysporum [26]): 14 mm; zone of inhibition at 75 µg/mL (Fusarium oxysporum [27]): 17 mm; zone of inhibition at 100 µg/mL (Fusarium oxysporum [28]): 23 mm; IC50 (Erythrocyte): 36 µg/mL (≈ 81.2 µM)
C[C@H](N)C(=O)Oc1ccc2c(=O)c3ccccc3oc2c1.Cl	9 mm	13 mm	19 mm	22 mm	11 mm	16 mm	19 mm	23 mm	15 mm	19 mm	22 mm	26 mm	8 mm	16 mm	23 mm	28 mm	8 mm	12 mm	15 mm	18 mm	zone of inhibition at 25 µg/mL (Candida albicans [21]): 7 mm; zone of inhibition at 50 µg/mL (Candida albicans [22]): 12 mm; zone of inhibition at 75 µg/mL (Candida albicans [23]): 15 mm; zone of inhibition at 100 µg/mL (Candida albicans [24]): 17 mm; zone of inhibition at 25 µg/mL (Fusarium oxysporum [25]): 6 mm; zone of inhibition at 50 µg/mL (Fusarium oxysporum [26]): 10 mm; zone of inhibition at 75 µg/mL (Fusarium oxysporum [27]): 16 mm; zone of inhibition at 100 µg/mL (Fusarium oxysporum [28]): 18 mm; IC50 (Erythrocyte): 78 µg/mL
CC(C)C[C@H](NC(=O)OC(C)(C)C)C(=O)Oc1ccc2c(=O)c3ccccc3oc2c1	7 mm	13 mm	17 mm	22 mm	11 mm	16 mm	20 mm	24 mm	4 mm	10 mm	17 mm	21 mm	8 mm	11 mm	14 mm	20 mm	10 mm	15 mm	18 mm	22 mm	zone of inhibition at 25 µg/mL (Candida albicans [21]): 8 mm; zone of inhibition at 50 µg/mL (Candida albicans [22]): 11 mm; zone of inhibition at 75 µg/mL (Candida albicans [23]): 16 mm; zone of inhibition at 100 µg/mL (Candida albicans [24]): 20 mm; zone of inhibition at 25 µg/mL (Fusarium oxysporum [25]): 10 mm; zone of inhibition at 50 µg/mL (Fusarium oxysporum [26]): 12 mm; zone of inhibition at 75 µg/mL (Fusarium oxysporum [27]): 15 mm; zone of inhibition at 100 µg/mL (Fusarium oxysporum [28]): 19 mm; IC50 (Erythrocyte): 64 µg/mL (≈ 150 µM)
